Test system: MS2 coat protein
Experiment: apparent Kd, MS2 coat protein; higher = weaker binding; RNA-MaP array; tryptophan 2.4 mM where present
Method in brief: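 Each design was made on Illumina sequencing-chip clusters by stalled E. coli RNA polymerase and titrated with SNAP-549-labelled MS2 coat protein from 0.7 or 1.5 nM, doubling to 3 µM, in the absence and then the presence of constant ligand. The buffer was 100 mM Tris-HCl pH 7.5, 80 mM KCl, 4 mM MgCl2, BSA, DTT, yeast tRNA and Tween-20. The apparent Kd is the median of filtered per-cluster fits of binding curves, with green signal normalised to red-channel RNA signal and control-cluster median Fmax.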

[1] = designed as: OFF switch for tryptophan, no ligand
[2] = ligand present: tryptophan, designed as: OFF switch for tryptophan
[3] = designed as: ON switch for tryptophan, no ligand
[4] = ligand present: tryptophan, designed as: ON switch for tryptophan

Sequence | apparent Kd [1] [nM] | apparent Kd [2] [nM] | apparent Kd [3] [nM] | apparent Kd [4] [nM]
GUAUAUUGAAAACAAUAUACAGUGGGUGAACGAGGACCGGUACGGCCGCCACUCGGACAUGAGGAUCACCCAUGUCCAUGUGAAA | 17 | 35.2 |  | 
AUAUAUACAUGAGGAUCACCCAUGUUAUUUCGAGGACCGGUACGGCCGCCACUCGAUAGAGUAGAAGUAAAUUUUGAUUCAUGUA |  |  | 20.6 | 18.1
CUACAUUUGUAGAAACCGGUCACCAUUACUCGAGGACCGGUACGGCCGCCACUCGUGUCAUGUGAUACAUGAGGAUCACCCAUGU |  |  | 22 | 23.1
AUUCAUGGAAACAUGAGAUAUCCUACCGGUCGAGGACCGGUACGGCCGCCACUCGGUUGGUGGCACAUGAGGAUCACCCAUGUUA |  |  | 291 | 265
AUGACUAACAAAGAAGAUAAAAUGGGUGAACGAGGACCGGUACGGCCGCCACUCGGACAUGAGGAUCACCCAUGUCCAUGUGCAA | 22.3 | 28.7 |  | 
ACCUGCGUUUGAUAAAAUCAGACGCAGGUUCGAGGACCGGUACGGCCGCCACUCGGACAUGAGGAUCACCCAUGUUUGACAUGGG | 109 | 256 |  | 
AAUGUAUGGCACAUGAGGAUCACCCAUGUGCGAGGACCGGUACGGCCGCCACUCGGUCCUGGAUUCUUAUUACUAUACAUUAAUG | 14.5 | 16.7 |  | 
AACAUGAGCACGGCCGCCACUCCAUGAACAUGAGGAUCACCCAUACACAUGAGGAUCACCCAUGUGAGGACCGGGUGUCCAUGUG | 13.3 | 56.6 |  | 
AGCGUUCGGUUUAUGCCGGACAAUGGGUGACGAGGACCGGUACGGCCGCCACUCGGGCGCCCGGUUACAUGAGGAUCACCCAUGU |  |  | 258 | 30.1
AAUAAACAUGAGGAUCACCCAUGUAGGGUGCGAGGACCGGUACGGCCGCCACUCGGGUGAAAACAUGAGGAUCACCCAUGUUAAA | 198 | 420 |  | 
UACUUGCUGACGGCCGCCACUAGAACAUGAGGAUCACCCAUGUAUCUAGUGGCAAUCCUCAUGACUAGGACCGGGUCAGCAAGAU | 9.71 | 9.56 |  | 
GGUACAUGAGGAUCACCCAUGUAUUAGUGCCGAGGACCGGUACGGCCGCCACUCGCUUCACAUGAGGAUCACCCAUGUGUCACAG |  |  | 32 | 40.8
GGUUACUCUACGGCCGCCACUGAUUAAUUAUAAUCCUGUACAUAAACAUGAGGAUCACCCAUGUACAGGACCGGGUAGUGUAACC |  |  | 34.7 | 29.1
AGCACUGUGACGGCCGCCACUACAUAUAGGGUGGUCAGGCCCAUAAUACAUGAGGAUCACCCAUGUAGGACCGGGUCUCAGUGCA | 16.8 | 12.1 |  | 
AACAGUUGGUCGGCCGCCACUACAUGAGGAUCACCCAUGUAGCGCGUUCUGCUCCAGGGCUCAUCUAGGACCGGGACACGAGUGU | 15.1 | 16 |  | 
CUGUACAUCUCGGCCGCCACUGCAACAUGUACACAUGGACAUGUACAUGAGGAUCACCCAUGUGGCAGGACCGGGAGGUGUGCAG |  |  | 192 | 26.5
AAUUAUCAGUCGGCCGCCACUGACACAUGAGGAUCACCCAUGUAACUUGGGUUAAAUUUACUGAACAGGACCGGGACAAAGGCUA | 179 | 236 |  | 
GGUUACUCUACGGCCGCCACUGUAAUGUAAAGAUACCUGUACAUGACAUGAGGAUCACCCAUGUACAGGACCGGGUAGUGUAACC |  |  | 237 | 48.1
CACGAAAGAUCGGCCGCCACUAAUCUAUGUGUACUAGCACAUGAGGAUCACCCAUGUUCUUGCGUUAGGACCGGGAUUGAGCGUG | 22.2 | 18.8 |  | 
AUAACAUGAGGAUCACCCAUGUAUUGGUUACGAGGACCGGUACGGCCGCCACUCGUAUUUUGGUGGUAUUUUGUAUAUAUGAUAA |  |  | 26.8 | 26.3
CCUAUGCAGUCGGCCGCCACUGAACAUGAGGAUCACCCAUGUUAUUAUAAAUAUGGUCCUAAAAUCAGGACCGGGACUGUAUAGG | 68 | 228 |  | 
GGCAAGCGAGACAUGAGGAUCACCCAUGUUCGAGGACCGGUACGGCCGCCACUCGGUGGACUCAUGGUAAAGCCGGUGAGCCAAA |  |  | 34.6 | 74.3
UCGUUUGAGGCGGCCGCCACUGGUCUCAUGGUCAACAUGAGGAUCACCCAUGUAUCUUUGCUAAGCAGGACCGGGCCUCGAGCGA | 66.7 | 36.8 |  | 
UGUGCAUGAGUUGUAAAAGCUCAUGGGCAUCGAGGACCGGUACGGCCGCCACUCGGCUGUACAUGAGGAUCACCCAUGUCAGGGU |  |  | 302 | 567
UACUUGCUGACGGCCGCCACUAGAACAUGAGGAUCACCCAUGUACCCGGUCCUACAUGGGAUGACUAGGACCGGGUCAGCAAGAU | 40.9 | 141 |  | 

Sequence | apparent Kd [1] [nM] | apparent Kd [2] [nM] | apparent Kd [3] [nM] | apparent Kd [4] [nM]
UCAUAAGUACCGGUCCUCAGAUCCUCAUGACGAGGACCGGUACGGCCGCCACUCGAAACAUGAGGAUCACCCAUGUAAUAAUAUU | 21.3 | 19 |  | 
AACGGUCGUACCGGAAUGAUCCUCAUGUAACGAGGACCGGUACGGCCGCCACUCGAUAACAUGAGGAUCACCCAUGUAAUAAUAA | 12.9 | 11 |  | 
AGUCUGGACUCGGCCGCCACUCGUGAUGCUUUGGCACAUGAGGAUCACCCAUGUGGUCGGCCUUAGAGGACCGGGAGUACCAGUC |  |  | 56.1 | 13.7
ACAGGUACGCCUAUUAAAAUAAAACACCUACGAGGACCGGUACGGCCGCCACUCGGGUGACAUGAGGAUCACCCAUGUGGCUAAA |  |  | 394 | 155
AUACAUGAGGAUCACCCAUGUGAUGGCCGGCGAGGACCGGUACGGCCGCCACUCGUGAUCCGUCCUGAGAGCAAAGCCCUCAACA |  |  | 82.1 | 102
GGAUUAGAGGCGGCCGCCACUGGAACAUGAGGAUCACCCAUGUAGUGCAUGUAAUUAACCUCGAUCAGGACCGGGCCGAUAGUCA | 59.9 | 103 |  | 
AUAUAUACAUGAGGAUCACCCAUGUUAUUUCGAGGACCGGUACGGCCGCCACUCGAUAGAGUAGAAGUAAAUUUUGUUACAUGUA |  |  | 11.1 | 11.4
GGGCGCGUGGACUGGCGUGCUCCGCUCCGUCGAGGACCGGUACGGCCGCCACUCGACAUGAGGAUCACCCAUGUGUGAGCUCGCG | 152 | 474 |  | 
CACGAAAGAUCGGCCGCCACUAUUUGAUGUGUUCUUUCACAUGAGGAUCACCCAUGUUCUUAUUAUAGGACCGGGAUUGAGCGUG | 83.8 | 64.3 |  | 
CAAAUAAGAACAAACAAAUAACGGUUUUCGCGAGGACCGGUACGGCCGCCACUCGUGUGAAAUAACACAUGAGGAUCACCCAUGU |  |  | 36.1 | 20.6
AUUGUGAAGUCGGCCGCCACUGCAUAGUUUAACCACAUGUAACAUGAGGAUCACCCAUGUAAUGACAGGACCGGGACAAUAGUAA |  |  | 28 | 21.1
GGUACAUGAGGAUCACCCAUGUAUUAGUGCCGAGGACCGGUACGGCCGCCACUCGCUUCACAUGAGGAUCACCCAUGUGUCACUG |  |  | 29.8 | 39.8
GGUAUGUAUUCGGAAACGAAUGCAUACCAACGAGGACCGGUACGGCCGCCACUCGCCGUCCUCAAACAUGAGGAUCACCCAUGUA | 25.9 | 68.5 |  | 
UUAUAAGUACCGGUCCUCAGAUCCUCAUGACGAGGACCGGUACGGCCGCCACUCGAAACAUGAGGAUCACCCAUGUAAUAAUAUC | 23.8 | 24.7 |  | 
UGUGGGCGCACGGCCGCCACUGUCUUCAUCUGUUUGUCUACAUGAGGAUCACCCAUGUUGGUUUACAGGACCGGGUGCAUCUAUG |  |  | 45.2 | 30.1
AUAACAUGAGGAUCACCCAUGUAUUGGUAACGAGGACCGGUACGGCCGCCACUCGAAUUUUGGUGGUAUAAUAUAUAUAUGAUUA |  |  | 21 | 20.6
CGAUAUAAGACGGCCGCCACUAUUAUGUAACAAAAUAAACAUGAGGAUCACCCAUGUACAUGGGAUAGGACCGGGUCCAAUAACG |  |  | 112 | 58.2
UCGGAGAAGUCGGCCGCCACUGAACUCUUGUUCUACAUGAGGAUCACCCAUGUUCCUUUGUUUAACAGGACCGGGACUUAUACGA |  |  | 224 | 96.3
GCAACGCUGUCGGCCGCCACUUUUACAUUGGCCGUGCUGUCUCUACAUGAGGAUCACCCAUGUGGAAGGACCGGGACAGCACACU | 29 | 64 |  | 
UAAUGCAGGUCGGCCGCCACUACACACAUGAGGAUCACCCAUGUAGUUACUGGGUGAAGUGGCAGUAGGACCGGGACCUGCAUAA |  |  | 419 | 516
CACGAAAGAUCGGCCGCCACUCAUGUAGCUUACAUGAGGAUCACCCAUGUAUUUUCUUUCUUUUAGAGGACCGGGAUCGAGCGUG |  |  | 37.4 | 19.2
CUAUGCAGGUCGGCCGCCACUACACACAUGAGGAUCACCCAUGUAGUUACUGGGUGAAGUGGCAGUAGGACCGGGACCUGCAUAU |  |  | 257 | 360
UAUAGUACCAGACAUGAGGAUCACCCAUGUCGAGGACCGGUACGGCCGCCACUCGGCAGUUUGCGUCCUCAGGUACUCCGGGUCA | 13.9 | 16.6 |  | 
AUGCAUAGCACGGCCGCCACUCAAAUUAAACAUGAGGAUCACCCAUGUAACAUGGAUAAAAUAAAGAGGACCGGGUGAAAUGCAA |  |  | 28.3 | 18.9
AAUGUAUGGCACAUGAGGAUCACCCAUGUGCGAGGACCGGUACGGCCGCCACUCGGUCGGUGGUUAAUGAAGCUAUACAUUAAUG | 40 | 57.7 |  | 

Source: the EternaBench riboswitch data
